Here are results for eleven compounds from ChEMBL document CHEMBL1126834, “Chemistry, binding affinities, and behavioral properties of a new class of "antineophobic" mitochondrial DBI receptor complex (mDRC) ligands” (J Med Chem, 1993).

Some results are limits rather than exact numbers.

In one experiment the target is Cannabinoid receptor 1 (Rattus norvegicus, UniProt P20272). The experiment in a line: Inhibitory activity, measured by displacement [3H]CP-55940 from cannabinoid receptor (CB1) in rat brain. Format: tissue-based.
Experiment [1] can be described thus: Inhibitory activity at GABA B receptor, measured by the ability to displace [3H]baclofen from GABA B receptor in rat brain. It is filed as tissue-based.
Experiment [2] addresses GABA-A receptor; anion channel. Briefly: Inhibitory activity at GABA A receptor, measured by the ability to displace [35S]TBPS from GABA A receptor in rat brain. It is filed as tissue-based.
For experiment [3], the target named is GABA-A receptor; anion channel. Briefly: Inhibitory activity at GABA A receptor, measured by the ability to displace [3H]GABA from GABA A receptor in rat brain. Format: tissue-based.
The target in experiment [4] is GABA-A receptor; anion channel. The experiment in a line: Inhibitory activity at GABA A receptor, measured by the ability to displace [3H]flumazenil from GABA A receptor in rat brain. Format: tissue-based.
The target in experiment [5] is GABA-A receptor; anion channel. The experiment in a line: Inhibitory activity at GABA A receptor, measured by the ability to displace [3H]zolpidem from GABA A receptor in rat brain. Format: tissue-based.
Experiment [6] addresses T1, Gastrin/cholecystokinin type B receptor (Rattus norvegicus, UniProt P30553).
T1 sequence (P30553 whole entry): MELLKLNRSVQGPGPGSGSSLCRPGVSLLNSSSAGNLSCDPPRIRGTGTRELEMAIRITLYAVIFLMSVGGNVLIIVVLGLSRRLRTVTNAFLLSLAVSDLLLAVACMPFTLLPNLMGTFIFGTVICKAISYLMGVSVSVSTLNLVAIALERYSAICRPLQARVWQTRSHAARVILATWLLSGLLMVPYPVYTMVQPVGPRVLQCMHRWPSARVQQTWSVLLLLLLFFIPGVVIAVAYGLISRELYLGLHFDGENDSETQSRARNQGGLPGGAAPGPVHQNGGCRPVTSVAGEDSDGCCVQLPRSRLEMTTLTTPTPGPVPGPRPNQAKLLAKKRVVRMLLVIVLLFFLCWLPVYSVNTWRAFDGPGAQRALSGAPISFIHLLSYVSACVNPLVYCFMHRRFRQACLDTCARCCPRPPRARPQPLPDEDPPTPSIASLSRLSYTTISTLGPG
The experiment in a line: Inhibitory activity by measuring its ability to displace [3H]L-365260 from cholecystokinin receptor in rat brain. It is filed as tissue-based.

In experiment [7] the target is Adrenergic receptor alpha. Briefly: Inhibitory activity by measuring its ability to displace [3H]WB-4101 from alpha-adrenergic receptor in rat brain. It is filed as tissue-based.
The target in experiment [8] is Adrenergic receptor alpha. The experiment in a line: Inhibitory activity by measuring its ability to displace [3H]clonidine from alpha-adrenergic receptor in rat brain. It is filed as tissue-based.
A further experiment concerns the target Adrenergic receptor beta (Rattus norvegicus, UniProt P18090+P10608+P26255). The experiment in a line: Inhibitory activity by measuring its ability to displace [125I]pindolol from beta-adrenergic receptor in rat brain. It is filed as tissue-based.
A short description of experiment [9]: Inhibitory activity by measuring its ability to displace [3H]glycine from glycine receptor in rat brain. Format: tissue-based.
Another experiment concerns the target Glutamate NMDA receptor. The experiment in a line: Inhibitory activity by measuring its ability to displace [3H]-MK-801 from glutamate(NMDA) receptor in rat brain. It is filed as tissue-based.
Experiment [10] can be described thus: Tested for inhibitory activity by measuring its ability to displace [3H]AMPA from glutamate (non-NMDA) receptor in rat brain. Format: tissue-based.
A short description of experiment [11]: Inhibitory activity by measuring its ability to displace [3H]spiperone from dopamine or serotonin 5-HT-1 receptors in rat brain. Format: tissue-based.
In another experiment the target is Translocator protein (Rattus norvegicus, UniProt P16257). The experiment in a line: Binding affinity against mitochondrial DBI complex (peripheral benzodiazepine receptor) using primary cultures of glial cells. In a few lines:
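Glia from cerebella of 8-day-old Sprague–Dawley rat pups, trypsin-dissociated and grown 14 days (~95% astroglia). Cells lysed in 50 mM Hepes pH 7.4, 4 μg protein per tube. Incubated with [3H]4'-chlorodiazepam and competitor for 90 min at 4 °C, then filtered. Nonspecific binding defined with 10 μM 4'-chlorodiazepam. Triplicate competition curves; IC50 by nonlinear regression, converted to Ki (Bylund–Yamamura).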

Cannabinoid receptor 1, sequence (P20272 whole entry): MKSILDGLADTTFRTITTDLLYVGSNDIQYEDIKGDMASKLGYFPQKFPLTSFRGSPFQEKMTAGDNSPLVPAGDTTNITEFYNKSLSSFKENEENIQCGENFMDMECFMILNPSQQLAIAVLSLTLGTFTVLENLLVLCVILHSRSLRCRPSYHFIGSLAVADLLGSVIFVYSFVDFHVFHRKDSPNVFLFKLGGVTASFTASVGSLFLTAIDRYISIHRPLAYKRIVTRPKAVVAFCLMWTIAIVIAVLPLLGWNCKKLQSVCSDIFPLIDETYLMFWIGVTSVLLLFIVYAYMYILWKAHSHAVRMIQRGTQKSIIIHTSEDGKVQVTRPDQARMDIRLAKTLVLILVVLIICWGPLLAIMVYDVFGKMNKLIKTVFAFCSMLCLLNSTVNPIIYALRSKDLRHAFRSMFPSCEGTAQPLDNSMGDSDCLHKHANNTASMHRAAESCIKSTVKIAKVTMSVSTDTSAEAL
Translocator protein, sequence (P16257 whole entry, looked up): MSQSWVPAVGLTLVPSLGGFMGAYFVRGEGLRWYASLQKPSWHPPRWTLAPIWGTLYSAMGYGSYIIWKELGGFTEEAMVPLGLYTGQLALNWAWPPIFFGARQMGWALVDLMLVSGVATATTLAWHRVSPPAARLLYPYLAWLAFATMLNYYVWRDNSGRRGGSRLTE

For the compound `Cc1ccc(-c2[nH]c3ccc(C)cc3c2CC(=O)N(C)C)cc1`, the IC50 (at Cannabinoid receptor 1; in experiment [1]; in experiment [2]; in experiment [3]; in [4]; in [5]) was over 1000 nM in each case. Also, the IC50 (in experiment [6]; in [7]; in [8]; at Adrenergic receptor beta; in experiment [9]; on Glutamate NMDA receptor) was over 1000 nM in each case. Besides, the IC50 in [10] and in experiment [11] was over 1000 nM each time. The Ki (commonly the equilibrium dissociation constant of an inhibitor or competing ligand from its target) on Translocator protein was 150 nM.

Take `O=C1Cc2c([nH]c3ccccc23)-c2ccccc2N1` [PAULLONE]: the IC50 (at Cannabinoid receptor 1; in experiment [1]; in experiment [2]; in experiment [3]; in experiment [4]; in [5]) was over 1000 nM throughout. Further, the IC50 (in experiment [6]; in experiment [7]; in experiment [8]; at Adrenergic receptor beta; in experiment [9]; on Glutamate NMDA receptor) was over 1000 nM each time. Further, the IC50 in experiment [10] and in experiment [11] was over 1000 nM in each case.

For the compound `CCCN(CCC)C(=O)Cc1c2n(c3ccccc13)CCCc1ccccc1-2`, the IC50 (on Cannabinoid receptor 1; in experiment [1]; in experiment [2]; in [3]; in experiment [4]; in experiment [5]) was over 1000 nM in each case. The IC50 (in [6]; in experiment [7]; in [8]; on Adrenergic receptor beta; in experiment [9]; at Glutamate NMDA receptor) was over 1000 nM throughout. Moreover, the IC50 in [10] and in [11] was over 1000 nM throughout. Besides, the Ki at Translocator protein was found to be 328 nM.

As for `CCCCCCN(CCCCCC)C(=S)Cc1c(-c2ccc(F)cc2)[nH]c2ccccc12`, the IC50 (at Cannabinoid receptor 1; in experiment [1]; in experiment [2]; in experiment [3]; in experiment [4]; in experiment [5]) was over 1000 nM in each case. Also, the half-maximal inhibitory concentration (IC50) (in [6]; in experiment [7]; in experiment [8]; at Adrenergic receptor beta; in [9]; at Glutamate NMDA receptor) was over 1000 nM in each case. Besides, the IC50 in experiment [10] and in [11] was over 1000 nM throughout. Besides, on Translocator protein, the Ki is over 1000 nM.

Take `CCCN(CCC)C(=O)Cc1c(-c2cccc(Cl)c2)[nH]c2ccccc12`: the IC50 (on Cannabinoid receptor 1; in experiment [1]; in experiment [2]; in experiment [3]; in [4]; in [5]) was over 1000 nM in each case. Moreover, the IC50 (in experiment [6]; in experiment [7]; in experiment [8]; on Adrenergic receptor beta; in experiment [9]; on Glutamate NMDA receptor) was over 1000 nM each time. For the same compound, the IC50 in experiment [10] and in [11] was over 1000 nM in each case. For the same compound, at Translocator protein, the Ki turned out to be 678 nM.

As to `CN(C)C(=O)Cc1c(-c2ccccc2)[nH]c2ccccc12`, the IC50 (at Cannabinoid receptor 1; in experiment [1]; in experiment [2]; in experiment [3]; in experiment [4]; in [5]) was over 1000 nM throughout. Further, the IC50 (in experiment [6]; in [7]; in experiment [8]; on Adrenergic receptor beta; in experiment [9]; at Glutamate NMDA receptor) was over 1000 nM in each case. Besides, the IC50 in experiment [10] and in experiment [11] was over 1000 nM throughout. Also, the affinity on Translocator protein, expressed as Ki, was 170 nM.

For the compound `CCCCCCN(C)C(=O)Cc1c(-c2ccc(F)cc2)[nH]c2ccccc12`, the IC50 (at Cannabinoid receptor 1; in [1]; in experiment [2]; in experiment [3]; in [4]; in experiment [5]) was over 1000 nM throughout. The IC50 (in experiment [6]; in experiment [7]; in [8]; at Adrenergic receptor beta; in [9]; on Glutamate NMDA receptor) was over 1000 nM throughout. In addition, the IC50 in [10] and in experiment [11] was over 1000 nM each time. Affinity on Translocator protein was put at a Ki of 135 nM.

Take `CCCN(CCC)C(=O)Cc1c(-c2ccccc2)[nH]c2c(F)cccc12`: the IC50 (at Cannabinoid receptor 1; in [1]; in experiment [2]; in experiment [3]; in [4]; in experiment [5]) was over 1000 nM each time. The IC50 (in experiment [6]; in [7]; in experiment [8]; at Adrenergic receptor beta; in experiment [9]; at Glutamate NMDA receptor) was over 1000 nM in each case. For the same compound, the IC50 in [10] and in experiment [11] was over 1000 nM in each case. For the same compound, the Ki at Translocator protein turned out to be 211 nM.

Take `O=C(Cc1c(-c2ccccc2)[nH]c2ccccc12)N1CCCC1`: the IC50 (at Cannabinoid receptor 1; in [1]; in experiment [2]; in experiment [3]; in experiment [4]; in experiment [5]) was over 1000 nM in each case. Moreover, the IC50 (in experiment [6]; in experiment [7]; in experiment [8]; on Adrenergic receptor beta; in experiment [9]; at Glutamate NMDA receptor) was over 1000 nM in each case. The IC50 in [10] and in experiment [11] was over 1000 nM in each case. Further, the Ki at Translocator protein came out at 338 nM.

Regarding `CCCN(CCC)C(=O)Cc1c(-c2ccccc2)[nH]c2ccccc12`, the IC50 (at Cannabinoid receptor 1; in experiment [1]; in experiment [2]; in [3]; in experiment [4]; in [5]) was over 1000 nM in each case. Moreover, the IC50 (in experiment [6]; in experiment [7]; in experiment [8]; on Adrenergic receptor beta; in experiment [9]; at Glutamate NMDA receptor) was over 1000 nM throughout. Moreover, the IC50 in experiment [10] and in experiment [11] was over 1000 nM each time. The Ki at Translocator protein is 100 nM.

With `CCN(CC)C(=O)Cc1c(-c2ccccc2)[nH]c2ccccc12`, the IC50 (at Cannabinoid receptor 1; in [1]; in experiment [2]; in experiment [3]; in [4]; in experiment [5]) was over 1000 nM each time. Moreover, the IC50 (in experiment [6]; in [7]; in [8]; on Adrenergic receptor beta; in [9]; at Glutamate NMDA receptor) was over 1000 nM in each case. Also, the IC50 in experiment [10] and in [11] was over 1000 nM throughout. On Translocator protein, the Ki stood at 156 nM.
